Screens: PubChem, several laboratories
PREPL inh = PREPL enzyme inhibitors, primary screen, biochemical, fluorescence polarization; Prolyl endopeptidase-like (Homo sapiens), Q4J6C6; recombinant PREPL, fluorescence polarization activity-based probe; inhibition, % at 5.96 µM; 320,000 tested, 0.68% active; AID 2751, 2010; in the data active means inhibition above about 43%
CTSL1 counter = Fasciola hepatica cathepsin L1 inhibitors, primary screen, counter-screen for PFM18AAP inhibitor project, biochemical, QFRET, fluorogenic peptide substrate. recombinant F. hepatica cathepsin L1, Z-Leu-Arg-MCA fluorescence. inhibition, % at 5.96 µM. 300,000 tested, 0.49% active;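 active means inhibition above the mean of all tested compounds plus 3 SD, set per screening campaign, cut at about 17% in these data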
PP1 inh = PP1-alpha phosphatase inhibitors, primary screen, counter-screen for PP5 inhibitor project, biochemical, fluorescence, OMFP substrate, single point. Serine/threonine-protein phosphatase PP1-alpha catalytic subunit (Homo sapiens), P62136. purified PP1alpha. inhibition, % at 6.7 µM. 320,000 tested, 0.9% active;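 active means inhibition above the mean inhibition of all tested compounds plus 3 SD, computed separately for each screening campaign, cut at about 15% in these data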
PP5 primary = PP5 phosphatase inhibitors, primary screen, biochemical, fluorescence; Serine/threonine-protein phosphatase 5 (Homo sapiens), P53041; purified PP5c, OMFP substrate fluorescence; inhibition, % at 6.7 µM; 320,000 tested, 0.18% active; AID 1987, 2009;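 active means inhibition above the campaign's mean inhibition across all tested compounds plus 3 SD, cut at about 9.5% in these data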
UBC13 inh = UBC13 polyubiquitin chain formation inhibitors, primary screen, biochemical, TR-FRET, uHTS. 330,000 tested, 0.47% active. Ubiquitin-conjugating enzyme E2 N (Homo sapiens), P61088. inhibition, % at 20 µM; in the data active means inhibition above about 45%, passing the limit was not always enough
Target sequence (P61088 whole entry, looked up): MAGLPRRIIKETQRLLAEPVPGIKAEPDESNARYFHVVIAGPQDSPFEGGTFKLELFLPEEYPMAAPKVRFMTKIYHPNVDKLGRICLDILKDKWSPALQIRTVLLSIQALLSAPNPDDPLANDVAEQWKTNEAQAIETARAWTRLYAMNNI
UCH37 inh = inhibitors of human UCH37 deubiquitinase, primary screen, biochemical, Ub-AMC cleavage, fluorescence | Ubiquitin carboxyl-terminal hydrolase isozyme L5 (Homo sapiens), Q9Y5K5 | 330,000 tested, 0.33% active | inhibition, % (concentration not given with the values) | purified proteasome/UCH37;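 active means mean inhibition over replicate wells above about 20%, limit read from the data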
Target sequence (Q9Y5K5 whole entry, looked up): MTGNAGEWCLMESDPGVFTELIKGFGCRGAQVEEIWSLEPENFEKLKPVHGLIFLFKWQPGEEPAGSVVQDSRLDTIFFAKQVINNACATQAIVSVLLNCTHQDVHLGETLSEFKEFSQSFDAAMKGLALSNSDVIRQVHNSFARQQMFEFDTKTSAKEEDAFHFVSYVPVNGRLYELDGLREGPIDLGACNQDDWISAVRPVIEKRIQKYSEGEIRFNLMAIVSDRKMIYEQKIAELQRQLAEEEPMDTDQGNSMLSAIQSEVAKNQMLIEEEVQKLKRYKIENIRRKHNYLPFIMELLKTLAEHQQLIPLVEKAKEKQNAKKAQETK
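Material: Human UCH37 enzyme supplied as purified proteasome complex | Schedule: 30 min compound-proteasome preincubation then 25 min substrate reaction, room temperature | Detection: AMC fluorescence from Ub-AMC cleavage, excitation 355 nm, emission 460 nm | Benchmarks: Wells without proteasome as full block, compound-free enzyme plus substrate as uninhibited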
PP1 confirm = PP1 phosphatase inhibitors, confirmation, biochemical, fluorescence, OMFP substrate, triplicate; shares compounds with PP1 inh; purified PP1alpha; inhibition, % at 6.7 µM; 1,900 tested, 52% active;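 active means mean PP1 inhibition above a set limit taken from the earlier primary screen, cut at about 15% in these data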
PP5 counter = PP5 phosphatase inhibition by PP1 hits, confirmation, counter-screen for PP1 inhibitor project, biochemical, fluorescence, triplicate; shares compounds with PP1 inh; purified PP5c, OMFP fluorescence; inhibition, % at 6.7 µM; 1,900 tested, 4% active; AID 2360, 2010;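 active means mean PP5 inhibition over triplicate wells above about 9.5% taken from the earlier PP1 screen, limit read from the data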
Of the large screens only hits and unclear results are named; the others gave an inactive call (follow-up assays come after a bar, where shown). In the library only some 2.3% were active in any assay of this set; here they are far more common.

c1ccc(-c2nnc(-c3ccccn3)nc2NC2CCCCC2)cc1	PREPL inh 86.1, PP1 inh 21.3 | PP1 confirm inactive | PP5 counter inactive
O=C(NN=Cc1ccc([N+](=O)[O-])o1)c1cn(-c2ccccc2)nc1-c1ccc(Cl)cc1	none (no result: PREPL inh, CTSL1 counter, PP1 inh, PP5 primary, UBC13 inh)
O=C(COc1ccccc1)Nc1nnc(-c2ccc3c(c2)CCCC3)o1	PP1 inh 26.5 | PP1 confirm 27.2 | PP5 counter inactive
C=CCn1c(SCC(=O)Nc2sccc2C#N)nc2sc(C)c(C)c2c1=O	PP1 inh 27 | PP1 confirm 31 | PP5 counter inactive
CCC(CO)Oc1cc(NCc2ccccc2F)c2ncn(C(C)C)c2c1 (stereo not given)	none (no result: CTSL1 counter)
O=C(CCl)N(c1ccccc1)c1ccccc1	none (no result: PREPL inh, CTSL1 counter, PP1 inh, PP5 primary, UBC13 inh)
COc1ccc(NC(=O)NNC(=O)COc2ccc3cc(Br)ccc3c2)c(OC)c1	PP1 inh 19.9 | PP1 confirm 23.3 | PP5 counter inactive
O=C(Nc1nnc(-c2ccc3c(c2)CCCC3)o1)c1ccccc1Cl	PP1 inh 25.5 | PP1 confirm 25.1 | PP5 counter inactive
Cc1cccc(NC(=O)Cn2c(O)c(N=NC(=O)c3ccccc3O)c3ccccc32)c1	PP1 inh 35.0 | PP1 confirm 27.5 | PP5 counter inactive
COc1cc(/C=C2\C(C)=C(C#N)c3nc(N)c(C#N)c(C)c32)ccc1OCC(=O)O	PP1 inh 30 (no result: UCH37 inh) | PP1 confirm inactive | PP5 counter inactive
Cc1ccc(C(=O)Nc2nnc(CC(=O)N/N=C/c3ccc(O)c(O)c3)s2)cc1	PP1 inh 17.7 (no result: UCH37 inh) | PP1 confirm inactive | PP5 counter inactive
O=C(CSc1n[nH]c(=O)[nH]c1=O)Nc1ccc2c(c1)C(=O)c1ccccc1C2=O	PP1 inh 21 | PP1 confirm 31 | PP5 counter inactive
Cc1ccc(NC(=O)c2ccccc2OCC(=O)c2ccc(F)cc2)cc1	none
O=C(Nc1nnc(-c2ccc3c(c2)CCCC3)o1)c1ccccc1	PP1 inh 23.0 (no result: UCH37 inh) | PP1 confirm 28.4 | PP5 counter inactive
Cc1ccc(OCC(=O)NN=C2SCC(=O)N2Cc2ccccc2)cc1	none (no result: PREPL inh, CTSL1 counter, PP1 inh, PP5 primary, UBC13 inh)
O=C(Nc1ccc2oc(-c3ccccc3Cl)nc2c1)c1ncn[nH]1	PP1 inh 19 | PP1 confirm inactive | PP5 counter inactive
Cc1ccc(-n2nc(C)c(C=NNC(=O)c3cccs3)c2Cl)cc1	none (no result: PREPL inh, CTSL1 counter, PP1 inh, PP5 primary, UBC13 inh)
O=C(NCc1ccc(Cl)cc1)c1cc(-c2cccs2)on1	PP1 inh 21.2 | PP1 confirm 25.0 | PP5 counter inactive
CC(=O)c1ccccc1NS(=O)(=O)c1cccc2nonc12	none
CC(=O)c1ccc(NC(=O)C2CCCNC2=O)cc1 (stereo not given)	PP1 inh 21.6 | PP1 confirm inactive | PP5 counter inactive
S=c1[nH]nc(-c2cc(-c3ccccc3)n[nH]2)n1/N=C/c1c(Cl)cccc1Cl	PP1 inh 18.3, PP5 primary 9.6 (no result: UCH37 inh) | PP1 confirm 27.3 | PP5 counter inactive
Cc1c(-c2ccc(Cl)cc2)oc(=O)c2c(N)n(-c3ccccc3)nc12	PP1 inh 23.4 (no result: UCH37 inh) | PP1 confirm 27.9 | PP5 counter inactive
O=c1cc2oc3cc(O)c(O)cc3c(-c3ccccc3[N+](=O)[O-])c-2cc1O	PP1 inh 26 | PP1 confirm inactive | PP5 counter inactive
Cc1cc(C(=O)CSc2nn(-c3ccccc3)c(=S)s2)c(C)n1Cc1ccco1	PP1 inh 19.9 | PP1 confirm inactive | PP5 counter inactive
CC(=O)C(=NNc1cccc(Cl)c1)Sc1nnc(-c2ccccc2)n1-c1ccccc1	none (no result: PREPL inh, CTSL1 counter, PP1 inh, PP5 primary, UBC13 inh)
CCN(CC)c1ccc(C=Nn2nnnc2N)c(O)c1	none (no result: PREPL inh, CTSL1 counter, PP1 inh, PP5 primary, UBC13 inh)
O=c1c(-c2c(O)cc(O)c3c(=O)cc(-c4ccc(O)cc4)oc23)c(-c2ccc(O)cc2)oc2cc(O)cc(O)c12	PP1 inh 32.1 | PP1 confirm 16.0 | PP5 counter inactive
CC(C)(CS(=O)(=O)[O-])NC(=O)CC[N+](C)(C)CCO	PP1 inh 70.5 | PP1 confirm 55.8 | PP5 counter inactive
Cc1cc(/C=N/n2cnnc2)c(C)n1-c1ccc(OCc2ccc(Cl)cc2)cc1	PP1 inh 28 (no result: UCH37 inh) | PP1 confirm 26 | PP5 counter inactive
CN(C)/C=C1/C(=O)N(c2ccc([N+](=O)[O-])cc2)N=C1c1ccccc1	PP1 inh 20 (no result: UCH37 inh) | PP1 confirm inactive | PP5 counter inactive
CCN1CCN(Cc2ccc(NC(=O)c3cc(NC(=O)c4ccno4)cc(OC)c3)cc2C(F)(F)F)CC1	none
COc1ccc(C2=CC3=CC(=O)C(C)(O)C(=O)C3=CO2)cc1 (stereo not given)	PP1 inh 17.8 (no result: UCH37 inh) | PP1 confirm inactive | PP5 counter inactive
O=C(COc1ccccc1)Nc1nnc(-c2ccccc2Cl)o1	PP1 inh 22.9 (no result: UCH37 inh) | PP1 confirm 20.2 | PP5 counter inactive
CCOC(=O)c1cnc(-n2nc(C)cc2C)nc1NC1CCCCC1	PP1 inh 55.2 | PP1 confirm 53.9 | PP5 counter inactive
Cc1nnc(SCc2ccc(F)cc2Cl)s1	none
CCCCCCN(C(=O)CCCCCN1C(=O)NC(c2ccc(-c3ccccc3)cc2)C(C(=O)OCc2ccccc2)=C1C)C(C(=O)NCCCC)c1ccccc1 (stereo not given)	none (no result: PREPL inh, CTSL1 counter, PP1 inh, PP5 primary)
CCOC(=O)NN=Cc1c(C)nn(-c2ccccc2Cl)c1Cl	none (no result: PREPL inh, CTSL1 counter, PP1 inh, PP5 primary, UBC13 inh)
COc1cc2c(cc1OC)C1=C(C#N)CCC(=NS(=O)(=O)c3cccc(Cl)c3)N1CC2	none (no result: PREPL inh, CTSL1 counter, PP1 inh, PP5 primary, UBC13 inh)
COC(=O)c1c(N)sc(C(=O)N2CCOCC2)c1C	none
